The list is not random: actives were taken first. Their share in the collection is about 1.9%.
Xi reactivation – activators of X-chromosome reactivation in mouse fibroblasts; activation, % at 7.58 µM; 360,000 tested, 0.055% active; XiGFP mouse fibroblasts, % GFP-positive cells imaging, 3 d; cells co-treated with 5-aza-dC sensitizer; scaled so ellipticine positive control = 100%; AID 743238;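 active = mean normalized replicate activation at least 10% and every replicate at or above 10%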;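 also: 0% = median of on-plate neutral control wells and 100% = ellipticine 6 µM median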
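Material: XiGFP fibroblasts, SV40-immortalized. Buffer or medium: DMEM plus 5-aza-dC sensitizer. Compound: single concentration per compound, delivered by pin transfer. Times: 3 days compound exposure. Controls: ellipticine 6 µM.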
Rpn11 block – Rpn11 (human) deubiquitinase inhibition | inhibition, % at 20 µM | human 26S proteasome, Ub4-pepOG fluorescence polarization; 20S core pre-blocked with epoxomicin | O00487 | 360,000 tested, 0.59% active | AID 588493;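 active = inhibition at 20 µM, scaled to each plate's controls, above about 33%, limit read from the data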
Target sequence (O00487 whole entry, looked up): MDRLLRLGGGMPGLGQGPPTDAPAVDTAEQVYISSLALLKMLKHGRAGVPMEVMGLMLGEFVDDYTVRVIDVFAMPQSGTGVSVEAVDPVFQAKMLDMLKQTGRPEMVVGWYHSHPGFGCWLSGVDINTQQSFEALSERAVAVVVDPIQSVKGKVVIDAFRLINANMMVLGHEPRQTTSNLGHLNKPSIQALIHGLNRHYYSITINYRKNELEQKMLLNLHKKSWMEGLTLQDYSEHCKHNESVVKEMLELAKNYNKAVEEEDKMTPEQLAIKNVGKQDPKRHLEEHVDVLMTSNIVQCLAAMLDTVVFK
NadD block – NadD (S. aureus) enzyme inhibition; purified NadD enzyme, colorimetric absorbance read-out; inhibition, % at 20 µM; 360,000 tested, 0.78% active; AID 602399; in the data active = inhibition above about 26%
ABHD5-PLIN5 inh – ABHD5-PLIN5 protein interaction inhibition; 360,000 tested, 0.78% active; Split G. princeps luciferase complementation, luminescence, 4 h; inhibition, % at 4 µM; AID 602281;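 active = inhibition above the mean inhibition across every tested compound plus 3 SD, cut at about 22% in these data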;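 also: 0% = DMSO only wells and the 100% control is not disclosed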
Rin1 Abl inh – human Rin1-Abl interaction inhibition. TR-FRET Rin1/Abl binding, biochemical. AID 588664. 360,000 tested, 0.4% active. P00519+Q13671. inhibition, % at 7.35 µM; in the data active = inhibition above about 5%, passing the limit was not always enough
NadD inh conf – confirmation of Staphylococcus aureus NadD inhibitors; shares compounds with NadD block; 2,000 tested, 13% active; AID 624309; purified S. aureus NadD, colorimetric enzyme assay; inhibition, % at 20 µM; in the data active = inhibition mostly above about 42%, no sharp cut-off; inactive = mostly below about 42%
Numbers without * were called inactive; . = no result given; ! = not active in a repeat.

SMILES | Xi reactivation | Rpn11 block | NadD block | ABHD5-PLIN5 inh | Rin1 Abl inh | NadD inh conf
Cc1ccc(C(=O)OCC(=O)Nc2sc3c(c2C#N)CCCCC3)cc1NC(=O)c1ccco1 | . | 4 | 36* | -6 | 0 | 12
O=C1CC(c2ccco2)CC(O)=C1C=NCC1CCNCC1 (stereo unspecified) | . | -29 | 34* | -1 | 4 | 6
O=C1C(Cc2ccccc2)Nc2ncnc(N3CCN(c4ccccc4)CC3)c2N1Cc1ccc(Cl)cc1 (stereo unspecified) | 0 | 16 | 41* | -2 | -2 | 9
O=C(c1ccccc1F)N1CC[C@@H]2[C@H]1c1cc(-c3ccccc3)ccc1N[C@@H]2CO | 0 | . | . | . | . | .
C[C@@H]1CN([C@@H](C)CO)C(=O)c2cccc(NC(=O)Nc3ccc(C(F)(F)F)cc3)c2O[C@@H]1CN(C)Cc1ccc(C(=O)Nc2ccccc2N)cc1 | 0 | . | . | . | . | .
COc1cccc(NC(=O)N[C@H]2C=C[C@H](CC(=O)NCc3ccccn3)O[C@H]2CO)c1 | 0 | . | . | . | . | .
C[C@H](CO)N1C[C@H](C)[C@H](CN(C)Cc2ccc(Oc3ccccc3)cc2)Oc2ccc(NC(=O)C3CCCCC3)cc2C1=O | 0 | . | . | . | . | .
CC(C)C[C@@H](CN1CCC[C@H]1CN1C(=O)C(=O)NC[C@@H]1Cc1ccc(O)cc1)N1C[C@H](Cc2ccc(O)cc2)N(CC2CCCCC2)C(=O)C1=O | 0 | . | 32* | 4 | . | 30
CCCNC(=O)N1CC2(C1)CN(C(=O)NC(C)C)[C@@H](CO)c1c2c2ccc(OC)cc2n1C | 0 | . | . | . | . | .
Cc1cccc(NC(=O)c2cc(NC(=O)c3ccccc3)ccc2N2CCCCC2)c1 | . | -2 | 32* | -9 | -1 | 20
COc1cc(OC)cc(C(=O)Oc2ccc(/C=N/Nc3nc4ccccc4s3)cc2OC)c1 | 0 | 15 | 37* | -3 | 1 | 10
Cc1ccc(-c2nsc3c(N4CCC(C(N)=O)CC4)ncnc23)cc1 | . | 1 | 31* | 2 | -2 | 6
O=C(O)C[C@H]1CC[C@H]2[C@@H](COC[C@H](O)CN2S(=O)(=O)c2ccc(F)cc2)O1 | 1 | . | . | . | . | .
Cc1ccc(-n2c(O)c(/C=N/Nc3ccc(S(=O)(=O)N4CCOCC4)cc3[N+](=O)[O-])c3ccccc3c2=O)c(C)c1 | 0 | 13 | 43* | -6 | -1 | 26
CCC(=O)N1CC2(C1)CN(Cc1cccc(F)c1)[C@@H](CO)c1c2c2ccc(OC)cc2n1C | 0 | . | . | . | . | .
COc1ccc(C(=O)Nc2cccc(-c3cc4ccccc4oc3=O)c2)cc1[N+](=O)[O-] | 0 | 1 | 35* | 4 | -2 | 10
COc1cc(/C=C(\C#N)c2nc3ccccc3[nH]2)c([N+](=O)[O-])cc1OCc1ccccc1 | . | 19 | 40* | -1 | 2 | 17
COc1cccc(-c2cnc3c(c2)C(=O)N([C@@H](C)CO)C[C@H](C)[C@H](CN(C)Cc2ccc(F)cc2)O3)c1 | -1 | . | . | . | . | .
O=C(C1CCCC1)N1CC(=O)N2[C@H](C1)[C@H](c1ccc(C#CC3CCCC3)cc1)[C@@H]2CO | 0 | . | . | . | . | .
Nc1ccccc1Sc1nc2ccccc2[nH]1 | 0 | 20 | 34* | -8 | 2 | 34
C=CCN1C(=O)/C(=C2/Sc3ccccc3N2CC)SC1=S | 0 | . | 5 | -4 | 1 | .
N#Cc1cccnc1N1CCN(C(=O)c2cccc3c2C(=O)c2ccc(-c4ccc(Cl)c(C(F)(F)F)c4)cc2S3(=O)=O)CC1 | . | 8 | 35* | -7 | 1 | 3
S=c1[nH]nc(-c2cc(-c3ccccc3)n[nH]2)n1/N=C/c1ccccc1 | 0 | -4 | 9 | -4 | -1 | .
COc1ccc(-c2nnc(SCC(=O)Nc3sc4c(c3C#N)CCCC4)n2-c2ccccc2)cc1 | . | 7 | 41* | -4 | 5 | 5
O=C(Nc1ccc2oc(-c3cccnc3)nc2c1)c1ccc2c(c1)OCCO2 | 0 | . | 33* | -2 | -5 | 3
SMILES | Xi reactivation | Rpn11 block | NadD block | ABHD5-PLIN5 inh | Rin1 Abl inh | NadD inh conf
C=C(C)[C@@H]1CC[C@]2(C(=O)O)CC[C@]3(C)[C@H](CC[C@@H]4[C@@]5(C)CC[C@H](O)C(C)(C)[C@@H]5CC[C@]43C)[C@@H]12 | 0 | 4 | 53* | -9 | 0 | 13
CCCn1c(C(C)Nc2nc(-c3ccc(Cl)c([N+](=O)[O-])c3)cs2)nc2cc(Cl)c(N3CCCCC3)cc21 (stereo unspecified) | . | 6 | 33* | 9 | 2 | 5
Cc1cc(SCC(=O)c2cccc([N+](=O)[O-])c2)nc(=O)[nH]1 | . | 18 | 33* | -17 | 0 | 34
O=C(CSc1ncc(-c2ccccc2)[nH]1)Nc1cccc(O)c1 | . | -5 | -2 | 0 | -5 | .
Cc1nc2ccccc2n1Cc1ccc(Br)cc1 | 0 | -17 | -3 | 5 | 2 | .
COc1c(C(CC(C)C)OC(C)=O)ccc2c1C(=O)OCc1cc(C)cc(O)c1O2 (stereo unspecified) | . | 5 | -4 | 0 | 3 | .
Cc1ccc(C(=O)c2oc3ccccc3c2NC(=O)c2cc(-c3cc(C)ccc3O)n[nH]2)cc1 | 9 | -1 | 39* | 0 | -5 | 32
CC[C@]12c3[nH]c4cc(-c5ccco5)ccc4c3CCN1C(=O)[C@@H](CC(=O)NCCc1ccccn1)C[C@@H]2C(=O)N1CCN(C(=O)C2CC2)CC1 | 0 | 16 | 9 | 14 | -4 | .
O=[N+]([O-])c1ccc2[nH]cc(S(=O)(=O)N3CCN(c4cccc(Cl)c4)CC3)c2c1 | 0 | 1 | 31* | -3 | -1 | 12
FC(F)(F)c1ccccc1Cc1c(-c2ccco2)nc2ccc(Br)cn12 | 0 | 16 | 37* | 34* | -10 | 11
COCC(=O)N1CCC2(CC1)CN(C(=O)COC)[C@@H](CO)c1c2c2ccc(OC)cc2n1C | 0 | . | . | . | . | .
Cc1ccc(S(=O)(=O)N2CCCCC2)cc1 | 0 | -8 | 0 | -4 | 2 | .
O=C(O)c1cccc(-n2cccc2/C=C2/NC(=O)N(c3ccc(Cl)cc3)C2=O)c1 | 0 | . | 43* | 15 | 4 | 61*
CCC(=O)N(C)C[C@H]1Oc2ncc(C#Cc3ccccc3)cc2C(=O)N([C@H](C)CO)C[C@@H]1C | -1 | . | . | . | . | .
O=C(Nc1cccc(-c2csc(Nc3cccc(C(F)(F)F)c3)n2)c1)c1cc([N+](=O)[O-])cc(C(F)(F)F)c1 | 0 | -6 | 37* | 5 | 0 | 1
N#Cc1c(NC(=O)CSc2nnc(-c3ccco3)n2-c2ccccc2)sc2c1CCC2 | . | 10 | 41* | 12 | -1 | 19
Cc1ccc(/C=C2\SC(=S)N(Cc3ccccc3)C2=O)o1 | . | . | 19 | -5 | -1 | .
CC(C)NC(=O)Nc1ccc2c(c1)CC(=O)N(C)C[C@H](C)[C@@H](CN(C)S(C)(=O)=O)O2 | 0 | . | . | . | . | .
CCC(=O)N1CC2(C1)[C@H](c1ccccc1)[C@H](CO)N2Cc1cccc(Cl)c1 | 0 | . | . | . | . | .
Cc1ccc(Cl)cc1N1CCN(C(=O)Cc2csc(Nc3nc(=S)[nH]c4ccccc34)n2)CC1 | 0 | 17 | 63* | 0 | 0 | 6
CNC[C@H]1OCCCC[C@H](C)Oc2ccc(NC(=O)CCC(F)(F)F)cc2C(=O)N([C@@H](C)CO)C[C@H]1C | -1 | . | . | . | . | .

Assay outcomes deposited in PubChem BioAssay by several laboratories.
